From ChEMBL document CHEMBL2169772, “Discovery of (2S)-1-[4-(2-{6-amino-8-[(6-bromo-1,3-benzodioxol-5-yl)sulfanyl]-9H-purin-9-yl}ethyl)piperidin-1-yl]-2-hydroxypropan-1-one (MPC-3100), a purine-based Hsp90 inhibitor” (J Med Chem, 2012) come the findings set out here.

Series [1] concerns the target T1, Heat shock protein HSP90 (Homo sapiens, UniProt P07900+P08238). Put plainly: Inhibition of human HSP90 in DU145 cells assessed as degradation of Akt incubated for 24 hrs by Western blot method. Format: cell-based. In short, it runs like this:
(§1)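 Cells exposed to a range of concentrations for 24 h. Lysates analyzed by Western blot with Her2-, Hsp70- and Akt-specific antibodies.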
Background: Immunoblotting shows a protein as a band on a membrane.

The nature of series [2]: Half life in Swiss nude mouse at 2.5 mg/kg, iv by LC-ESI-MS/MS method. The series is classed as ADME, organism-based. Set-up: dose 2.5 mg/kg, route intravenous. Conditions: in vivo. In short, it runs like this: (§2)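 Intravenous dose in mice, vehicle DMA/PEG300/EtOH/H2O 3/40/12/45. Sampling at 5, 15, 30, 60, 120, 240, 480 and 720 min, three or five animals per time point. Cardiac-puncture EDTA plasma. Acetonitrile protein precipitation with internal standard, then LC-ESI-MS/MS (10–10 000 ng/mL curve). Parameters by noncompartmental fit.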

For series [3], the target named is T1, Heat shock protein HSP90. Put plainly: Inhibition of human HSP90 in HCT116 cells expressing Her2 gene assessed as degradation of Her2 after 4 hrs by luciferase reporter gene assay. Conditions: hct-116. The series is classed as cell-based. In short, it runs like this: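 HCT116 cells stably transfected with Her2 kinase domain (aa 641–975) fused to firefly luciferase. Seeded at 10 000 per well in DMEM with 10% serum and left overnight. Compound added from DMSO (0.4% final) for 4 h. Steady-Glo added at room temperature for 5 min, then luminescence read.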
In general terms: In a reporter assay the amount or activity of a reporter protein is the signal.

Series [4] concerns Mus musculus. Put plainly: Toxicity in nude mouse xenografted with human NCI-N87 cells assessed as effect on body weight at 75 mg/kg, po qd for 22 days measured twice a week. The series is classed as organism-based. The arrangement: dose 75 mg/kg, route oral. Conditions: in vivo, 528 h. In short, it runs like this: (§3)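 Female nude mice (Crl:NU-Fox1nu) implanted subcutaneously in the right flank with 5 million NCI-N87 cells. At median tumor volume of roughly >100 mm3, randomized to 5 cohorts of 10. Dosed orally once daily for 22 days with vehicle (40% w/w Captisol) or 50, 75, 125 or 200 mg/kg. Tumor size and body weight measured at least twice weekly.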
In general terms: A xenograft is tissue or cells of one species grown in another, often human tumour cells in immunodeficient mice.

In series [5] the test system is OVCAR-8. Nature of the series: Cytotoxicity against human OVCAR8 cells assessed as inhibition of tumor growth incubated for 72 hrs by luminometry. The series is classed as functional, cell-based. As to conditions: OVCAR-8, 72 h. In short, it runs like this: (§4)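 Cells seeded at 5000 per well in DMEM with 10% serum and left overnight. Compound added from DMSO dilutions (0.4% DMSO final) for 72 h. After 5 min at room temperature, ATPLite two-step lysis and substrate added, 5 min incubation, then luminescence read. Values are the mean of at least two experiments.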

Series [6] in a line: Cytotoxicity against human NCI-ADR-RES cells overexpressing P-gp 1 assessed as inhibition of tumor growth incubated for 72 hrs by luminometry. Format: functional, cell-based. In short, it runs like this:
as §4

Series [7] relates to Mus musculus. Put plainly: Inhibition of HSP90 in human NCI-N87 cells xenografted nude mouse liver assessed as induction of HSP70 mRNA expression at 50 to 200 mg/kg, po qd for 22 days. Format: functional, organism-based.
Series [8] concerns the target T1, Heat shock protein HSP90. Put plainly: Inhibition of human HSP90 in NCI-N87 cells assessed as degradation of Her2 incubated for 24 hrs by Western blot method. The series is classed as cell-based. In short, it runs like this: as §1
Series [9] can be described thus: Oral bioavailability in Swiss nude mouse at 100 mg/kg administered using captisol and phosphate buffer system formulation by LC-ESI-MS/MS method. Conditions: in vivo.
A short description of series [10]: Cmax in Swiss nude mouse at 100 mg/kg, po by LC-ESI-MS/MS method. Format: ADME, organism-based. The arrangement: dose 100 mg/kg, route oral. As to conditions: in vivo. In short, it runs like this: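 Single oral gavage in mice, vehicle 40% Captisol in phosphate buffer. EDTA plasma from cardiac puncture. Acetonitrile precipitation with internal standard, then LC-ESI-MS/MS quantitation against a 10–10 000 ng/mL standard curve. Cmax and AUC by noncompartmental analysis.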

Series [11] addresses T1, Heat shock protein HSP90. Nature of the series: Inhibition of human HSP90 in HCT116 cells assessed as degradation of Akt incubated for 24 hrs by Western blot method. The series is classed as cell-based. In short, it runs like this:
as §1

Series [12] concerns Mus musculus. Put plainly: Toxicity in nude mouse xenografted with human NCI-N87 cells assessed as effect on body weight at 125 mg/kg, po qd for 22 days measured twice a week. Set-up: dose 125 mg/kg, route oral. Conditions: in vivo, 528 h. The series is classed as organism-based. In short, it runs like this:
as §3

A short description of series [13]: Permeability of the compound after 30 mins by PAMPA. Format: ADME. As to conditions: read-out: permeability. In short, it runs like this:
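Double-sink PAMPA with donor solutions at pH 5.0, 6.2 and 7.4. Filter coated with phospholipid in dodecane. Sandwich incubated 30 min at 37 °C with stirring equivalent to a 40 μm aqueous boundary layer. Permeability calculated from UV spectra at 250–490 nm. Verapamil run as positive control.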

Series [14] can be described thus: Oral bioavailability in Swiss nude mouse at 10 mg/kg by LC-ESI-MS/MS method. Format: ADME, organism-based. As to conditions: in vivo. In short, it runs like this:
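Mice dosed by oral gavage, vehicle DMA/PEG300/EtOH/H2O (3/40/12/45, v/v/v/v). Blood drawn by cardiac puncture into EDTA plasma. Three or five animals per time point. Plasma precipitated with acetonitrile plus internal standard. Quantified by LC-ESI-MS/MS against a 10–10 000 ng/mL standard curve with QC samples. Noncompartmental analysis.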

Series [15] is described as follows: Volume of distribution in Swiss nude mouse at 2.5 mg/kg, iv by LC-ESI-MS/MS method. The series is classed as ADME, organism-based. Set-up: dose 2.5 mg/kg, route intravenous. As to conditions: in vivo. In short, it runs like this: as §2
Series [16] has as its system MV4-11. Put plainly: Cytotoxicity against human MV4-11 cells assessed as inhibition of tumor growth incubated for 72 hrs by luminometry. Format: functional, cell-based. As to conditions: MV4-11, 72 h. In short, it runs like this:
as §4

The subject of series [17] is NCI-N87. Nature of the series: Antitumor activity against human NCI-N87 cells xenografted in po dosed nude mouse assessed as tumor growth inhibition administered as qd for 22 days measured twice a week. The series is classed as functional, organism-based. In short, it runs like this:
as §3

For series [18], the system named is NCI-N87. Nature of the series: Cytotoxicity against human NCI-N87 cells assessed as inhibition of tumor growth incubated for 72 hrs by luminometry. As to conditions: NCI-N87, 72 h. Format: functional, cell-based. In short, it runs like this: as §4

The source made the active and inactive calls. No cut-off for these calls is given here. Bounds are passed on as bounds.

Broadly, the IC50 is the point on the concentration scale where inhibition reaches its midpoint. In general, half-life refers to how long it takes for the measured level to halve. High values mean slow loss, low ones fast loss. One may read the bioavailability as the share of a dose that reaches the circulation, judged against a reference dose that is usually intravenous. Higher therefore signals good availability. By Cmax is commonly meant the maximum level reached in the sampled fluid or tissue. Usually Vd stands for the apparent volume that relates the amount in the body to the concentration in plasma or blood. High values mean wide distribution into tissue, low ones little distribution into tissue. In the case of `C[C@H](O)C(=O)N1CCC(CCn2c(Sc3cc4c(cc3Br)OCO4)nc3c(N)ncnc32)CC1`, the inhibition result in series [1] (DU-145), in series [8] and in series [11] (HCT-116) was “Dose-dependent effect” in each case. The IC50 was determined as 0.1 µM in series [1] (du-145); 0.06 µM in series [3]; 490 nM in series [5]; 4.3 µM in [6]; 0.1 µM in series [8]; 0.1 µM in [11] (hct-116). The IC50 in [16] was determined as 250 nM; in [18], 200 nM. In series [2], the half-life was 84 min. In addition, the Activity result in series [4] and in series [12] was “Non-toxic” in each case. In [7], the inhibition result is “Active”. Besides, the bioavailability in series [9] is greater than 50%; in series [14], 38%. The compound further had a Cmax in series [10] of 13100 ng/mL. Besides, the Papp at 0.5 h in series [13] is greater than 350 ×10⁻⁶ cm/s. This compound yielded a Vd in series [15] of 2.44 L/kg. The TGI result in series [17] was “Dose-dependent effect”.
